From ChEMBL document CHEMBL4118251 (J Med Chem, 2018)

Key:
[1] = Agonist activity at monkey glucagon receptor expressed in HEK293 cells assessed as cAMP accumulation after 30 mins by HTRF assay; type: cell-based, Macaca mulatta
Summary of the method: (§1)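 HEK293 lines stably expressing human or monkey receptor were detached with accutase. Cells were resuspended at 400 000 cells/mL in HBSS/20 mM HEPES/0.1% BSA/2 mM IBMX and exposed to peptide for 30 min at room temperature. cAMP was read by HTRF (665/620 nm) after 1 h lysis.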

[2] = Agonist activity at monkey GIP receptor expressed in HEK293 cells assessed as cAMP accumulation after 30 mins by HTRF assay; type: cell-based, Macaca mulatta; summary of the method: as §1
[3] = target: T1, Gastric inhibitory polypeptide receptor (Homo sapiens, UniProt P48546); experiment: Agonist activity at human GIP receptor expressed in HEK293 cells assessed as cAMP accumulation after 30 mins by HTRF assay; type: functional, cell-based
T1 sequence (P48546 whole entry): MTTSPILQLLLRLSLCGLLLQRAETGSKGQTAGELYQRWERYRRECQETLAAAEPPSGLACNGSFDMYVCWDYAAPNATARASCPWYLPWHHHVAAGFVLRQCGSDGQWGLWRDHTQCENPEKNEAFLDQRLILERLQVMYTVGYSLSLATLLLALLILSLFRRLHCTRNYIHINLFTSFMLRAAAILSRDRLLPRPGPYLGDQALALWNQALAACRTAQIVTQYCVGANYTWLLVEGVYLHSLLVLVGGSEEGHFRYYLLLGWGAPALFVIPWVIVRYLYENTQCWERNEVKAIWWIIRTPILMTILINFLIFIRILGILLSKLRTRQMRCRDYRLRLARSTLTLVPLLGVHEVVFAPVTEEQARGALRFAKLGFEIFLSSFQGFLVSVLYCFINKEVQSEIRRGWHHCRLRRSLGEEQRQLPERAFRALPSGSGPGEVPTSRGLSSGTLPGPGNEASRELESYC

[4] = target: Glucagon-like peptide 1 receptor (Homo sapiens, UniProt P43220); experiment: Agonist activity at human GLP1R expressed in HEK293 cells assessed as cAMP accumulation after 30 mins by HTRF assay; type: functional, cell-based
Glucagon receptor = Glucagon receptor (Homo sapiens, UniProt P47871); experiment: Agonist activity at human glucagon receptor expressed in HEK293 cells assessed as cAMP accumulation after 30 mins by HTRF assay; type: functional, cell-based
Glucagon receptor, sequence (P47871 whole entry): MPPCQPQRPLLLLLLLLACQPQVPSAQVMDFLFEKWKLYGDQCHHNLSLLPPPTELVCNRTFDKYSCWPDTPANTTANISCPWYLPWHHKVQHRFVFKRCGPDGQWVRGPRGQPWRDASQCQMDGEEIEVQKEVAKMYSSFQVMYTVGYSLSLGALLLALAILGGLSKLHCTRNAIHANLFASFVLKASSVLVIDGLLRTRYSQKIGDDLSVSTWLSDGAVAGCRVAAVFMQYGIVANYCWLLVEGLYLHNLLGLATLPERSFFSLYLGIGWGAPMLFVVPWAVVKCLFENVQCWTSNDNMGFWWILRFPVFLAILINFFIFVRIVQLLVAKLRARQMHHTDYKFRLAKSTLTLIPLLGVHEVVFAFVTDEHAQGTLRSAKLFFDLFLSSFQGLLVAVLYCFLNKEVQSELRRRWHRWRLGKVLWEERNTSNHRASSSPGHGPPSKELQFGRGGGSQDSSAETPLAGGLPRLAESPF

Glucagon-like peptide 1 receptor, sequence (P43220 whole entry): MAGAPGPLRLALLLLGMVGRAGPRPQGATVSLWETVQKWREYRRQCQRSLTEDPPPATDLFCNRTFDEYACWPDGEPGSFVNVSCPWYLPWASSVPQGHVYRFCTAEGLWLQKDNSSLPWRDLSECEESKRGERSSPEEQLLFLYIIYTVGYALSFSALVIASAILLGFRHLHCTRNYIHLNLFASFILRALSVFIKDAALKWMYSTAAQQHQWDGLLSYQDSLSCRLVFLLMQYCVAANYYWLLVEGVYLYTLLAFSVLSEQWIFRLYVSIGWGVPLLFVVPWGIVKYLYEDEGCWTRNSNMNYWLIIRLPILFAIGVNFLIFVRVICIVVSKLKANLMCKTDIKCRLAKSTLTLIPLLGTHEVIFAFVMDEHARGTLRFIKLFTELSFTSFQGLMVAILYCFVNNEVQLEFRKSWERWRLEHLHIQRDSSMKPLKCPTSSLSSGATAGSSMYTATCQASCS

Compound	EC50 ([1]; hek293) [nM]	EC50 ([2]; hek293) [nM]	EC50 [3] [nM]	EC50 ([1]; Macaca mulatta, HEK293, 0.5 h) [nM]	EC50 ([2]; Macaca mulatta, HEK293, 0.5 h) [nM]	EC50 [4] [nM]	EC50 (Glucagon receptor) [nM]
GLUCAGON	0.0015	> 100000					
CC[C@H](C)[C@H](NC(=O)[C@H](Cc1ccccc1)NC(=O)[C@H](CCC(=O)O)NC(=O)[C@H](CCCCN)NC(=O)[C@H](C)NC(=O)[C@H](C)NC(=O)[C@H](CCC(N)=O)NC(=O)CNC(=O)[C@H](CCC(=O)O)NC(=O)[C@H](CC(C)C)NC(=O)[C@H](Cc1ccc(O)cc1)NC(=O)[C@H](CO)NC(=O)[C@H](CO)NC(=O)[C@@H](NC(=O)[C@H](CC(=O)O)NC(=O)[C@H](CO)NC(=O)[C@@H](NC(=O)[C@H](Cc1ccccc1)NC(=O)[C@@H](NC(=O)CNC(=O)[C@H](CCC(=O)O)NC(=O)[C@H](C)NC(=O)[C@@H](N)Cc1cnc[nH]1)[C@@H](C)O)[C@@H](C)O)C(C)C)C(=O)N[C@@H](C)C(=O)N[C@@H](Cc1c[nH]c2ccccc12)C(=O)N[C@@H](CC(C)C)C(=O)N[C@H](C(=O)N[C@@H](CCCCN)C(=O)NCC(=O)N[C@@H](CCCNC(=N)N)C(=O)O)C(C)C			> 100000	> 100000	> 100000		
CCCCCCCCCCCCCCCCCCC(=O)N[C@@H](CCC(=O)NCCCC[C@H](NC(=O)[C@H](CCC(N)=O)NC(=O)[C@H](CCCCN)NC(=O)[C@H](CO)NC(=O)[C@H](CC(C)C)NC(=O)[C@H](CC(=O)O)NC(=O)[C@H](CO)NC(=O)[C@@H](NC(=O)[C@H](Cc1ccccc1)NC(=O)[C@@H](NC(=O)CNC(=O)[C@H](CCC(N)=O)NC(=O)C(C)(C)NC(=O)[C@@H](N)Cc1cnc[nH]1)[C@@H](C)O)[C@@H](C)O)C(=O)N[C@@H](CC(=O)O)C(=O)N[C@@H](CCC(=O)O)C(=O)N[C@@H](CCC(N)=O)C(=O)N[C@@H](CCCNC(=N)N)C(=O)N[C@@H](C)C(=O)N[C@@H](CCCCN)C(=O)N[C@@H](CC(C)C)C(=O)N[C@@H](Cc1ccccc1)C(=O)N[C@H](C(=O)N[C@@H](CCC(=O)O)C(=O)N[C@@H](Cc1c[nH]c2ccccc12)C(=O)N[C@@H](CC(C)C)C(=O)N[C@@H](CCCCN)C(=O)N[C@@H](C)C(=O)NCC(=O)NCC(=O)N1CCC[C@H]1C(=O)N[C@@H](CO)C(=O)N[C@@H](CO)C(=O)NCC(=O)N[C@@H](C)C(=O)N1CCC[C@H]1C(=O)N1CCC[C@H]1C(=O)N1CCC[C@H]1C(=O)N[C@@H](CO)C(N)=O)[C@@H](C)CC)C(=O)O			0.0397			0.0025	0.0019
CCCCCCCCCCCCCCCCC(=O)N[C@@H](CCC(=O)NCCCC[C@H](NC(=O)[C@H](CCC(N)=O)NC(=O)[C@H](CCCCN)NC(=O)[C@H](CO)NC(=O)[C@H](CC(C)C)NC(=O)[C@H](CC(=O)O)NC(=O)[C@H](CO)NC(=O)[C@@H](NC(=O)[C@H](Cc1ccccc1)NC(=O)[C@@H](NC(=O)CNC(=O)[C@H](CCC(N)=O)NC(=O)[C@H](CO)NC(=O)[C@@H](N)Cc1cnc[nH]1)[C@@H](C)O)[C@@H](C)O)C(=O)N[C@@H](CC(=O)O)C(=O)N[C@@H](CO)C(=O)N[C@@H](CCCNC(=N)N)C(=O)N[C@@H](CCCNC(=N)N)C(=O)N[C@@H](C)C(=O)N[C@@H](CCC(N)=O)C(=O)N[C@@H](CC(=O)O)C(=O)N[C@@H](Cc1ccccc1)C(=O)N[C@H](C(=O)N[C@@H](CCC(=O)O)C(=O)N[C@@H](Cc1c[nH]c2ccccc12)C(=O)N[C@@H](CC(C)C)C(=O)N[C@@H](CCCCN)C(=O)N[C@@H](CC(N)=O)C(=O)NCC(=O)NCC(=O)N1CCC[C@H]1C(=O)N[C@@H](CO)C(=O)N[C@@H](CO)C(=O)NCC(=O)N[C@@H](C)C(=O)N1CCC[C@H]1C(=O)N1CCC[C@H]1C(=O)N1CCC[C@H]1C(=O)N[C@@H](CO)C(=O)O)[C@@H](C)CC)C(=O)O			1.21			0.0039	0.0007
CCCCCCCCCCCCCCCCC(=O)N[C@@H](CCC(=O)N[C@@H](CCC(=O)NCCCC[C@H](NC(=O)[C@H](CCC(N)=O)NC(=O)[C@H](CCCCN)NC(=O)[C@H](CO)NC(=O)[C@H](CC(C)C)NC(=O)[C@H](CC(=O)O)NC(=O)[C@H](CO)NC(=O)[C@@H](NC(=O)[C@H](Cc1ccccc1)NC(=O)[C@@H](NC(=O)CNC(=O)[C@H](CCC(N)=O)NC(=O)C(C)(C)NC(=O)[C@@H](N)Cc1cnc[nH]1)[C@@H](C)O)[C@@H](C)O)C(=O)N[C@@H](CC(=O)O)C(=O)N[C@@H](CCC(=O)O)C(=O)N[C@@H](CCC(N)=O)C(=O)N[C@@H](CCCNC(=N)N)C(=O)N[C@@H](C)C(=O)N[C@@H](CCCCN)C(=O)N[C@@H](CC(C)C)C(=O)N[C@@H](Cc1ccccc1)C(=O)N[C@H](C(=O)N[C@@H](CCC(=O)O)C(=O)N[C@@H](Cc1c[nH]c2ccccc12)C(=O)N[C@@H](CC(C)C)C(=O)N[C@@H](CC(C)C)C(=O)N[C@@H](C)C(=O)NCC(=O)NCC(=O)N1CCC[C@H]1C(=O)N[C@@H](CO)C(=O)N[C@@H](CO)C(=O)NCC(=O)N[C@@H](C)C(=O)N1CCC[C@H]1C(=O)N1CCC[C@H]1C(=O)N1CCC[C@H]1C(=O)N[C@@H](CO)C(N)=O)[C@@H](C)CC)C(=O)O)C(=O)O			0.189			0.0048	0.0016
CCCCCCCCCCCCCCCCC(=O)N[C@@H](CCC(=O)N[C@@H](CCC(=O)NCCCC[C@H](NC(=O)[C@H](CCC(N)=O)NC(=O)[C@H](CCCCN)NC(=O)[C@H](CO)NC(=O)[C@H](CC(C)C)NC(=O)[C@H](CC(=O)O)NC(=O)[C@H](CO)NC(=O)[C@@H](NC(=O)[C@H](Cc1ccccc1)NC(=O)[C@@H](NC(=O)CNC(=O)[C@H](CCC(N)=O)NC(=O)C(C)(C)NC(=O)[C@@H](N)Cc1cnc[nH]1)[C@@H](C)O)[C@@H](C)O)C(=O)N[C@@H](CC(=O)O)C(=O)N[C@@H](CCC(=O)O)C(=O)N[C@@H](CCC(N)=O)C(=O)N[C@@H](CCCNC(=N)N)C(=O)N[C@@H](C)C(=O)N[C@@H](CCCCN)C(=O)N[C@@H](CC(C)C)C(=O)N[C@@H](Cc1ccccc1)C(=O)N[C@H](C(=O)N[C@@H](CCC(=O)O)C(=O)N[C@@H](Cc1c[nH]c2ccccc12)C(=O)N[C@@H](CC(C)C)C(=O)N[C@@H](CCCCN)C(=O)N[C@@H](C)C(=O)NCC(=O)NCC(=O)N1CCC[C@H]1C(=O)N[C@@H](CO)C(=O)N[C@@H](CO)C(=O)NCC(=O)N[C@@H](C)C(=O)N1CCC[C@H]1C(=O)N1CCC[C@H]1C(=O)N1CCC[C@H]1C(=O)N[C@@H](CO)C(N)=O)[C@@H](C)CC)C(=O)O)C(=O)O			0.224			0.0022	0.0044
CCCCCCCCCCCCCCCCC(=O)N[C@@H](CCC(=O)N[C@@H](CCC(=O)NCCCC[C@H](NC(=O)[C@H](CCC(N)=O)NC(=O)[C@H](CCCCN)NC(=O)[C@H](CO)NC(=O)[C@H](CC(C)C)NC(=O)[C@H](CC(=O)O)NC(=O)[C@H](CO)NC(=O)[C@@H](NC(=O)[C@H](Cc1ccccc1)NC(=O)[C@@H](NC(=O)CNC(=O)[C@H](CCC(N)=O)NC(=O)C(C)(C)NC(=O)[C@@H](N)Cc1cnc[nH]1)[C@@H](C)O)[C@@H](C)O)C(=O)N[C@@H](CC(=O)O)C(=O)N[C@@H](CCC(=O)O)C(=O)N[C@@H](CCC(N)=O)C(=O)N[C@@H](CCCNC(=N)N)C(=O)N[C@@H](C)C(=O)N[C@@H](CCCCN)C(=O)N[C@@H](CC(C)C)C(=O)N[C@@H](Cc1ccccc1)C(=O)N[C@H](C(=O)N[C@@H](CCC(=O)O)C(=O)N[C@@H](Cc1c[nH]c2ccccc12)C(=O)N[C@@H](CC(C)C)C(=O)N[C@H](C(=O)N[C@@H](C)C(=O)NCC(=O)NCC(=O)N1CCC[C@H]1C(=O)N[C@@H](CO)C(=O)N[C@@H](CO)C(=O)NCC(=O)N[C@@H](C)C(=O)N1CCC[C@H]1C(=O)N1CCC[C@H]1C(=O)N1CCC[C@H]1C(=O)N[C@@H](CO)C(N)=O)[C@@H](C)CC)[C@@H](C)CC)C(=O)O)C(=O)O			0.0582			0.0053	0.0025
